According to ChEMBL document CHEMBL1155036, “Synthesis and biological activity of some new flavonyl-2,4-thiazolidinediones” (Bioorg Med Chem, 2008):

How the values were obtained:
[1] = biological target: Aldo-keto reductase family 1 member B1 (Rattus norvegicus) (UniProt P07943); assay: Inhibition of rat kidney aldose reductase activity assessed as NADPH oxidation at 100 uM
Method in brief: (§1)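 Assay in 0.067 M phosphate buffer, pH 6.2, with NADPH (2 × 10^-5 M final) and DL-glyceraldehyde substrate (5 × 10^-5 M final). The 340 nm absorbance decrease is followed for 5 min at 37 °C. Drug is added from a 10^-4 M stock in 50% DMF/50% methanol. Percent inhibition is measured at this single drug concentration, and IC50 from a concentration series. Triplicates; mean ± SD of three experiments.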

INS1 [2] = assay: Insulinotropic activity in rat INS1 cells assessed as glucose-mediated insulin release at 10 ug/ml by radioimmunoassay relative to glucose; type: functional
Method in brief: (§2)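 Rat INS-1 cells are grown 4–6 days to half confluence in RPMI with 10% FCS and penicillin/streptomycin. Cells are washed, then incubated 90 min at 37 °C in KRBH (10 mM HEPES, 0.5% BSA) at 5.6 mM glucose, with or without compound. Secreted insulin is measured by radioimmunoassay with a rat insulin standard and corrected for solvent (ethanol, DMSO). Results are normalized to 5.6 mM glucose = 100%. Mean ± SEM, N = 4–8; ANOVA with Newman–Keuls.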

INS1 [3] = assay: Insulinotropic activity in rat INS1 cells assessed as glucose-mediated insulin release at 1 ug/ml by radioimmunoassay relative to glucose; type: functional; method in brief: as §2
[4] = biological target: Aldo-keto reductase family 1 member B1 (Rattus norvegicus, UniProt P07943); assay: Inhibition of rat kidney aldose reductase activity assessed as NADPH oxidation; method in brief: as §1

Row | Compound | inhibition [1] | Activity (INS1 [2]) | Activity (INS1 [3]) | IC50 [4]
1 | O=C1NC(=O)/C(=C/c2ccc(-c3cc(=O)c4ccccc4o3)cc2)S1 | 88.7% | 23.79% | 55.7% | 432 nM
2 | O=C1NC(=O)/C(=C/c2ccc3oc(-c4ccccc4)cc(=O)c3c2)S1 | 64.9% | 158.9% | 82.55% | 683 nM
3 | CCOC(=O)CN1C(=O)S/C(=C\c2cccc(-c3cc(=O)c4ccccc4o3)c2)C1=O | 12.9% | 98.43% | 103.4% | 
4 | O=C1NC(=O)/C(=C/c2cccc(-c3cc(=O)c4ccccc4o3)c2)S1 | 22.1% | 18.95% | 79.76% | 
5 | O=C(O)CN1C(=O)S/C(=C\c2ccc3oc(-c4ccccc4)cc(=O)c3c2)C1=O | 56.3% | 80.92% | 101.3% | 852 nM
6 | CCOC(=O)CN1C(=O)S/C(=C\c2ccc3oc(-c4ccccc4)cc(=O)c3c2)C1=O | 14.4% | 98.52% | 93.28% | 
7 | O=C(O)CN1C(=O)S/C(=C\c2ccc(-c3cc(=O)c4ccccc4o3)cc2)C1=O | 44.6% | 91.88% | 102.4% | 
8 | O=C(O)CN1C(=O)S/C(=C\c2cccc(-c3cc(=O)c4ccccc4o3)c2)C1=O | 86.6% | 84.09% | 98.1% | 415 nM
9 | CCOC(=O)CN1C(=O)S/C(=C\c2ccc(-c3cc(=O)c4ccccc4o3)cc2)C1=O | 6.74% | 128.6% | 106.2% | 
10 | COc1ccc(Cl)cc1C(=O)NCCc1ccc(S(=O)(=O)NC(=O)NC2CCCCC2)cc1 [GLYBURIDE] |  |  | 179.6% | 
